The target of data set [1] is T1, Ribosyldihydronicotinamide dehydrogenase [quinone] (Homo sapiens, UniProt P16083).
T1 sequence (P16083 whole entry): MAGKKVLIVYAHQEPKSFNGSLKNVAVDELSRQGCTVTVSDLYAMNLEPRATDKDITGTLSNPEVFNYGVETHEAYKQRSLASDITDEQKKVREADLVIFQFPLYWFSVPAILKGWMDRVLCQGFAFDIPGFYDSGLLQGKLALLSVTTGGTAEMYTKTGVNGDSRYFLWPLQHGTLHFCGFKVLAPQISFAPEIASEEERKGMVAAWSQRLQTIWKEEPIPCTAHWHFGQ
Nature of the data set: (§1) Inhibition of human quinone reductase 2 using NMeH as substrate by MTT assay. The essentials:
(§2)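 Human QR2 (12 nM) with 25 μM NMeH and 200 μM MTT in 100 mM NaCl, 50 mM Tris pH 7.5, 0.1% Triton X-100, 23 °C; reactions started by enzyme. Formazan formation read at 612 nm; initial rates from ε 11,300 M-1cm-1. Inhibitor at varying concentrations, triplicate; IC50 from % inhibition versus zero-inhibitor control.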
(Tetrazolium dyes change colour on reduction, which living cells bring about.)

Data set [2] deals with T2, Ribosyldihydronicotinamide dehydrogenase [quinone] (Homo sapiens) (UniProt P16083).
T2 sequence (whole entry): T1 sequence (P16083 whole entry)
Nature of the data set: Inhibition of human quinone reductase 2 using NMeH as substrate by MTT assay relative to control.

For another data set, the system named is HCT-116. Nature of the data set: Cytotoxicity against human HCT116 cells assessed as cell growth at 10 uM. It is filed as cell-based. Conditions: hct-116, 10 µM. The method in brief: (§3)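 Cells exposed to compound at a single concentration; read-out is growth percent relative to untreated control cultures.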
Another data set deals with HOP-62. Put plainly: Cytotoxicity against human HOP62 cells assessed as cell growth at 10 uM. Format: cell-based. Conditions: hop-62, 10 µM. The essentials: as §3
Another data set deals with UACC-62. Nature of the data set: Cytotoxicity against human UACC62 cells assessed as cell growth at 10 uM. As to conditions: uacc-62, 10 µM. It is filed as cell-based. The essentials: as §3
In the next data set the test system is OVCAR-3. Nature of the data set: Cytotoxicity against human OVCAR3 cells assessed as cell growth at 10 uM. Format: cell-based. Conditions: ovcar-3, 10 µM. The essentials:
as §3

The test system of a further data set is SF-539. Put plainly: Cytotoxicity against human SF539 cells assessed as cell growth at 10 uM. It is filed as cell-based. As to conditions: sf-539, 10 µM. The essentials: as §3
Another data set relates to MCF7. Put plainly: Cytotoxicity against human MCF7 cells assessed as cell growth at 10 uM. It is filed as cell-based. As to conditions: mcf7, 10 µM. The method in brief:
as §3

The subject of a further data set is SN12C. Put plainly: Cytotoxicity against human SN12C cells assessed as cell growth at 10 uM. Format: cell-based. The essentials:
as §3

The subject of the next data set is DU-145. Put plainly: Cytotoxicity against human DU145 cells assessed as cell growth at 10 uM. It is filed as cell-based. As to conditions: du-145, 10 µM. The essentials: as §3
Data set [3] has as its target T2, Ribosyldihydronicotinamide dehydrogenase [quinone] (Homo sapiens). The data set is described as §1. The method in brief: as §2
Data set [4] shares this target. Put plainly: Ratio of IC50 for ammosamide B to compound IC50 for human quinone reductase 2 using NMeH as substrate by MTT assay.

Usually IC50 stands for the point on the concentration scale where inhibition reaches its midpoint. A low value points to higher potency.

The structures appear in SMILES notation. Activity calls are given as the source filed them. No cut-off for these calls is given here.

`NC(=O)c1cc(C(N)=O)c2cc(I)c(N)cc2n1`: the IC50 in data set [1] amounted to 1.5 µM. In data set [2], the Imax turned out to be 64%.

Turning to `CN(C)C(=O)c1cc2c3c(c(Cl)cc(Cl)c3n1)N(C)C2=O`, the Activity with HCT-116 was determined as 102.47%; in the data set with HOP-62 it was 118.26%; in the data set with UACC-62 it was 110.63%; in the data set on OVCAR-3, 126.09%; with SF-539, 101.43%; with MCF7 it was 122.71%. Moreover, the Activity in the data set on SN12C is recorded as 106.07%; in the data set on DU-145, 127.34%. For the same molecule, the IC50 in [1] was 25.2 µM. Further, in data set [2], the Imax stood at 31.5%.

Consider `COC(=O)c1cc(C(N)=O)nc2cc(N)cc(Cl)c12`, for which the Activity with HCT-116 amounted to 98.84%; in the data set on HOP-62, 109.87%; in the data set with UACC-62 it was 102.96%; with OVCAR-3, 110.07%; with SF-539, 104.82%; with MCF7, 97.23%. Further, the figures for the Activity in the data set with SN12C and in the data set on DU-145 were 102.63% and 105.75%, respectively. The IC50 in data set [1] turned out to be 1.1 µM. This molecule also displayed an Imax in data set [2] of 75.5%.

Consider `COC(=O)C1CC2(O)C(=O)Nc3c(Cl)cc(Cl)c(c32)N1` (centres undefined), for which the inhibition entry in [3] was “inactive”.

Regarding `COC(=O)C1CC(O)(C(=O)OC)c2c(N)c(Cl)cc(Cl)c2N1` (centres undefined), in data set [3], the inhibition entry was “inactive”.

In the case of `CN1C(=O)c2cc(C(=O)NCc3ccccc3)nc3c(Cl)cc(Cl)c1c23`, the Activity was determined as 103.06% with HCT-116; 113.2% in the data set with HOP-62; 101.93% with UACC-62; 103.52% in the data set with OVCAR-3; 97.49% with SF-539; 95.79% with MCF7. In addition, the Activity in the data set on SN12C worked out at 107.48%; in the data set with DU-145 it was 104.81%. For the same molecule, inhibition in data set [1] was half-maximal at 7.8 µM (IC50). In data set [2], the Imax is 44.8%.

In turn, `COC(=O)c1cc(C(=O)OC)c2c(Cl)c(N)c(N)cc2n1` registered a concentration for half-maximal inhibition (IC50) in data set [1] of 0.24 µM. This molecule came in with an Imax in data set [2] of 85.7%.

For `COC(=O)c1cc(C(=O)OC)c2c(Cl)cc(N)cc2n1`, the Activity turned out to be 108.2% with HCT-116; 108.99% in the data set with HOP-62; 101.7% in the data set with UACC-62; 106.32% in the data set with OVCAR-3; 117.31% in the data set on SF-539; 105.75% in the data set on MCF7. Besides, the results for the Activity with SN12C and in the data set on DU-145 were 102.78% and 108.11%, respectively. The midpoint of inhibition in [1], the IC50, lay at 3.3 µM. The molecule further gave an Imax in data set [2] of 87.9%.

Turning to `CNc1c(Cl)c(N)c2c3c(cc(C(N)=O)nc13)C(=O)N2C`, the IC50 in data set [1] came to 0.0041 µM. The Imax in data set [2] was found to be 102%. Moreover, the Ratio IC50 in data set [4] is greater than 10.

With `COC(=O)c1cc(C(=O)OC)c2c(Cl)cc(N)c(Cl)c2n1`, the Activity in the data set on HCT-116 was found to be 100.36%; in the data set on HOP-62, 104.53%; in the data set with UACC-62, 97.93%; in the data set on OVCAR-3, 109.55%; in the data set with SF-539, 99.06%; in the data set with MCF7 it was 100.27%. In addition, the Activity in the data set with SN12C is recorded as 99.49%; in the data set with DU-145, 108.85%. The 50% inhibitory concentration (IC50) in data set [1] was found to be 5.6 µM. The Imax in [2] turned out to be 91.1%.

The molecule `COC(=O)c1cc(C(N)=O)nc2cc(N(C)C)cc(Cl)c12` returned a half-inhibitory concentration (IC50) in data set [1] of 1.6 µM. Further, in data set [2], the Imax worked out at 80.5%.

In the case of `COC(=O)c1cc(C(=O)OC)c2c(Cl)cc(NC(C)=O)cc2n1`, the Activity was 103.44% in the data set with HCT-116; 112.21% in the data set on HOP-62; 112.51% with UACC-62; 124.69% with OVCAR-3; 109.23% with SF-539; 100.11% in the data set with MCF7. Further, the Activity in the data set on SN12C is 109.64%; in the data set with DU-145, 112.18%. In [1], this molecule registered a half-maximal inhibitory concentration (IC50) greater than 100 µM.

In the case of `COC(=O)c1cc(C(N)=O)nc2cc(NC(C)=O)cc(Cl)c12`, the Activity amounted to 104.18% in the data set on HCT-116; 103.41% with HOP-62; 108.54% in the data set with UACC-62; 120.2% in the data set on OVCAR-3; 107.48% with SF-539; 89.58% with MCF7. Also, the Activity in the data set with SN12C is recorded as 109%; with DU-145, 124.6%. Besides, inhibition in [1] was half-maximal at 9 µM (IC50). Also, the Imax in data set [2] is 96%.

Regarding `CN1C(=O)c2cc(C(N)=O)nc3c(Cl)cc(Cl)c1c23`, the Activity was determined as 107% in the data set on HCT-116; 105.32% in the data set on HOP-62; 90.84% in the data set on UACC-62; 108.21% in the data set with OVCAR-3; 104.34% in the data set with SF-539; 96.11% in the data set with MCF7. The Activity in the data set with SN12C was found to be 101.49%; in the data set with DU-145, 97.82%. Further, in data set [1], 5.8 µM corresponded to half-maximal inhibition (IC50). In addition, the Imax in data set [2] was 46.3%.

In the case of `COC(=O)c1cc(C(=O)OC)c2c(Cl)cc(N(C)C)cc2n1`, the Activity in the data set with HCT-116 was determined as 104.18%; in the data set on HOP-62, 114.23%; in the data set with UACC-62 it was 109.82%; in the data set with OVCAR-3 it was 115.27%; with SF-539, 100.61%; in the data set on MCF7, 78.61%. The values for the Activity in the data set on SN12C and in the data set with DU-145 were 113.39% and 138.91%, respectively. Further, the IC50 in data set [1] is 4 µM. Also, in [2], the Imax was found to be 92.2%.

The molecule `COC(=O)c1cc(C(N)=O)nc2cc(N)c(N)c(Cl)c12` gave a half-maximal inhibitory concentration (IC50) in data set [1] of 0.15 µM. Further, the Imax in data set [2] stood at 89.7%.

`COC(=O)c1cc2c3c(n1)C(=O)C(=O)C(Cl)=C3N(C)C2=O`: the Activity worked out at 104.56% with HCT-116; 110.6% with HOP-62; 96.96% in the data set on UACC-62; 123.43% in the data set on OVCAR-3; 106.99% with SF-539; 94.99% with MCF7. In addition, the Activity with SN12C was determined as 102.66%; with DU-145, 112.19%.

On to `CN1C(=O)c2cc(C(N)=O)nc3c(N)c(Cl)c(N)c1c23` [AMMOSAMIDE B], for which the Activity in the data set on HCT-116 is listed as 101.05%; in the data set on HOP-62 it was 96.95%; with UACC-62, 100.09%; with OVCAR-3, 115.24%; in the data set with SF-539, 88.22%; with MCF7, 98.04%. Further, the Activity in the data set with SN12C was determined as 98.89%; in the data set with DU-145, 114.59%. The concentration for half-maximal inhibition (IC50) in [1] was found to be 0.061 µM. The molecule also had an Imax in data set [2] of 90.3%.

With `COC(=O)c1cc(C(=O)OC)c2c(N)c(Cl)cc(Cl)c2n1`, in data set [1], the IC50 is 22.1 µM. In [2], the Imax is 36.6%.

In turn, `COC(=O)c1cc(C(N)=O)nc2cc(N)c(I)cc12` gave an IC50 in data set [1] of 1.5 µM. The same molecule showed an Imax in [2] of 83.9%.

The values above are taken from ChEMBL document CHEMBL1944539, “Design, synthesis, and biological evaluation of potent quinoline and pyrroloquinoline ammosamide analogues as inhibitors of quinone reductase 2” (J Med Chem, 2012).
